Results published in ChEMBL document CHEMBL1158567, “Azetidinone-isothiazolidinones: stereoselective synthesis and antibacterial evaluation of new monocyclic beta-lactams” (2010).
Converted amounts (≈) assume the structure as drawn.

Columns and labels:
Type in all cases: functional
Moraxella catarrhalis = test: Antibacterial activity against Moraxella catarrhalis ATCC 23246 after overnight incubation by broth microdilution method
In short: (§1)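 MIC from a broth microdilution screen against ATCC reference strains, run in cation-adjusted Mueller–Hinton broth. Inocula were made from overnight agar cultures: colonies were suspended in sterile saline to a turbidity equal to a 0.5 McFarland standard. The screen's upper cut-off was […]. Testing conditions were pH 7.4.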

Haemophilus influenzae = test: Antibacterial activity against Haemophilus influenzae ATCC 49247 after overnight incubation by broth microdilution method
In short: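 Broth microdilution MIC run in Haemophilus Test Medium (HTM). The inoculum was overnight agar colonies suspended in sterile saline to 0.5 McFarland turbidity. The upper cut-off was […]. Testing conditions were pH 7.4.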

Streptococcus pneumoniae = test: Antibacterial activity against Streptococcus pneumoniae ATCC 6305 after overnight incubation by broth microdilution method
In short: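 Broth microdilution MIC in cation-adjusted Mueller–Hinton broth supplemented with 5% horse serum. The inoculum was overnight agar colonies suspended in sterile saline to 0.5 McFarland turbidity. The screen cut-off was […]. Testing conditions were pH 7.4.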

Escherichia coli = test: Antibacterial activity against Escherichia coli ATCC 25922 after overnight incubation by broth microdilution method; in short: as §1
Enterococcus faecalis = test: Antibacterial activity against Enterococcus faecalis ATCC 29212 after overnight incubation by broth microdilution method; in short: as §1
Staphylococcus aureus = test: Antibacterial activity against Staphylococcus aureus ATCC 29213 after overnight incubation by broth microdilution method
In short: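 MIC from a broth microdilution screen in cation-adjusted Mueller–Hinton broth against the ATCC reference strain. The inoculum was colonies from overnight agar culture suspended in sterile saline to a 0.5 McFarland turbidity. The top concentration tested was […]. Testing conditions were pH 7.4.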

| SMILES | MIC (Moraxella catarrhalis) | MIC (Haemophilus influenzae) | MIC (Streptococcus pneumoniae) | MIC (Escherichia coli) | MIC (Enterococcus faecalis) | MIC (Staphylococcus aureus) |
| --- | --- | --- | --- | --- | --- | --- |
| CC1(C)S[C@@H]2[C@H](N3C(=O)c4ccccc4C3=O)C(=O)N2[C@H]1C(=O)N[C@H](C(=O)OCc1ccccc1)c1ccccc1 | > 128 µg/mL |  |  |  |  |  |
| CC(C)NC(=O)[C@@H]1N2C(=O)[C@@H](N3C(=O)c4ccccc4C3=O)[C@H]2SC1(C)C | > 128 µg/mL |  |  |  |  |  |
| CC1(C)SN([C@H](C(=O)OCc2ccccc2)c2ccccc2)C(=O)[C@@H]1N1C(=O)[C@@H](N2C(=O)c3ccccc3C2=O)[C@@H]1Cl | 64 µg/mL (≈ 106 µM) | > 128 µg/mL | 8 µg/mL (≈ 13.2 µM) | > 128 µg/mL | 16 µg/mL (≈ 26.5 µM) | 32 µg/mL (≈ 53 µM) |
| C[C@@H](C(=O)O)N1SC(C)(C)[C@@H](N2C(=O)[C@@H](N3C(=O)c4ccccc4C3=O)[C@@H]2Cl)C1=O |  |  |  |  | > 128 µg/mL |  |
| CC1(C)SN([C@H](C(=O)O)c2ccccc2)C(=O)[C@@H]1N1C(=O)[C@@H](N2C(=O)c3ccccc3C2=O)[C@@H]1Cl | > 128 µg/mL |  |  |  |  |  |
| C[C@@H](C(=O)OCc1ccccc1)N1SC(C)(C)[C@@H](N2C(=O)[C@@H](N3C(=O)c4ccccc4C3=O)[C@@H]2Cl)C1=O | 32 µg/mL (≈ 59 µM) | > 128 µg/mL | 64 µg/mL (≈ 118 µM) | > 128 µg/mL | 64 µg/mL (≈ 118 µM) | 64 µg/mL (≈ 118 µM) |
| CC1(C)SN(CC(=O)OCc2ccccc2)C(=O)[C@@H]1N1C(=O)[C@@H](N2C(=O)c3ccccc3C2=O)[C@@H]1Cl | 32 µg/mL (≈ 60.6 µM) | > 128 µg/mL | 64 µg/mL (≈ 121 µM) | > 128 µg/mL | 32 µg/mL (≈ 60.6 µM) | 64 µg/mL (≈ 121 µM) |
| CC1(C)SN(CC(=O)O)C(=O)[C@@H]1N1C(=O)[C@@H](N2C(=O)c3ccccc3C2=O)[C@@H]1Cl |  |  |  |  | > 128 µg/mL |  |
| CC(C)N1SC(C)(C)[C@@H](N2C(=O)[C@@H](N3C(=O)c4ccccc4C3=O)[C@@H]2Cl)C1=O | 64 µg/mL (≈ 152 µM) |  |  |  |  |  |
| CC1(C)S[C@@H]2[C@H](N3C(=O)c4ccccc4C3=O)C(=O)N2[C@H]1C(=O)NCC(=O)OCc1ccccc1 | 64 µg/mL (≈ 130 µM) |  |  |  |  |  |
| CC1(C)SN(Cc2ccccc2)C(=O)[C@@H]1N1C(=O)[C@@H](N2C(=O)c3ccccc3C2=O)[C@@H]1Cl | 16 µg/mL (≈ 34 µM) | > 128 µg/mL | 64 µg/mL (≈ 136 µM) | > 128 µg/mL | 64 µg/mL (≈ 136 µM) | 128 µg/mL (≈ 272 µM) |
| CC1(C)S[C@@H]2[C@H](N3C(=O)c4ccccc4C3=O)C(=O)N2[C@H]1C(=O)NCc1ccccc1 | 64 µg/mL (≈ 147 µM) |  |  |  |  |  |
| C[C@H](NC(=O)[C@@H]1N2C(=O)[C@@H](N3C(=O)c4ccccc4C3=O)[C@H]2SC1(C)C)C(=O)OCc1ccccc1 | > 128 µg/mL |  |  |  |  |  |
| CC1(C)S[C@@H]2[C@H](NC(=O)[C@H](N)c3ccc(O)cc3)C(=O)N2[C@H]1C(=O)O [AMOXICILLIN] | 0.5 µg/mL (≈ 1.37 µM) | 0.015 µg/mL (≈ 0.041 µM) | 4 µg/mL (≈ 10.9 µM) | 0.5 µg/mL (≈ 1.37 µM) | 4 µg/mL (≈ 10.9 µM) | 1 µg/mL (≈ 2.74 µM) |
